Holding throughout (assay type): cell-based
One data set concerns HepG2. Kind of data set: Cytotoxicity against human HepG2 cells assessed as reduction in cell viability up to 100 uM incubated for 48 hrs by WST-1 assay. To be noted: hepg2, 48 h. Put shortly: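 HepG2 cells were seeded at 3 × 10⁴/well and grown 24 h. Medium was then switched to DMEM with 1% FCS containing compound in 0.1% DMSO; 0.1% DMSO alone was the negative control. After 48 h, WST-1 was added and absorbance read at 450/620 nm after 45 min. Four experiments in duplicate.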

In data set [1] the target is T1, Peroxisome proliferator-activated receptor alpha (Homo sapiens) (UniProt Q07869).
T1 sequence (whole entry): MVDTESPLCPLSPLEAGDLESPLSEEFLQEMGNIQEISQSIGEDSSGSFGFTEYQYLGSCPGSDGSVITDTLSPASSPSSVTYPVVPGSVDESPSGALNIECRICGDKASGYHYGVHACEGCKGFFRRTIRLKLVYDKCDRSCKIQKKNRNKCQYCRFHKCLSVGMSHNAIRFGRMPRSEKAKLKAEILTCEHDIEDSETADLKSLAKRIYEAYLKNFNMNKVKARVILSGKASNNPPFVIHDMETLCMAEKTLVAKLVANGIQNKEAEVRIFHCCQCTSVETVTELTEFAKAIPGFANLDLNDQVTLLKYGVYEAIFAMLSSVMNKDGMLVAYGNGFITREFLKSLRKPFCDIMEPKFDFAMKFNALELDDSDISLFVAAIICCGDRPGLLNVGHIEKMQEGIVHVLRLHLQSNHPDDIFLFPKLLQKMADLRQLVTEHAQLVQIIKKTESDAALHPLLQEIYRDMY
The data set can be described thus: Agonist activity against human PPARalpha in human HEK293T cells co-expressing pFR/pRL-Luc assessed as receptor activation at 10 uM incubated for 14 to 16 hrs by hybrid reporter gene assay relative to bexarotene. To be noted: filed as agonist, time 14-16 hrs. An outline of the steps: (§1)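 Gal4 hybrid reporter assay in HEK293T cells, seeded 24 h before transfection (Lipofectamine LTX, Opti-MEM) with pFR-Luc, pRL-SV40 and pFA-CMV plasmid carrying the hinge region and LBD of the human receptor. After 5 h, compound added in 0.1% DMSO, with 0.1% DMSO alone as untreated control. Dual-Glo luciferase read after 14−16 h; firefly/renilla normalized; duplicates, ≥2 independent experiments.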
A general note: In a reporter assay the amount or activity of a reporter protein is the signal.

The target of data set [2] is T2, Retinoic acid receptor RXR-beta (Homo sapiens, UniProt P28702).
T2 sequence (P28702 whole entry): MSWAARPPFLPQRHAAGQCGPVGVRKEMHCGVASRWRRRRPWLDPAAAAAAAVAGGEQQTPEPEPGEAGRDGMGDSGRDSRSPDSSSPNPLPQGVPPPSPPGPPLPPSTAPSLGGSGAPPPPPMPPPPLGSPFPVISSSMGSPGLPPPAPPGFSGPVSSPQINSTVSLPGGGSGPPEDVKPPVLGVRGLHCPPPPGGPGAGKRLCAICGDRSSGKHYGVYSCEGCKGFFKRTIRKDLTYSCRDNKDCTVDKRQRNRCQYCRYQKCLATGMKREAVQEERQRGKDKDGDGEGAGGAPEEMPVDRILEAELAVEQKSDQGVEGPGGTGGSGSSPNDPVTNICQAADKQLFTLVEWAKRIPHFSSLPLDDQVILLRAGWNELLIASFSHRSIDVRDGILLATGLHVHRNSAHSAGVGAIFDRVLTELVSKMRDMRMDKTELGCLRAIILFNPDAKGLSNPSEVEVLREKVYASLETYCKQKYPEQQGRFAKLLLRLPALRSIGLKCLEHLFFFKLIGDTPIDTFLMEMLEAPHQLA
Kind of data set: Agonist activity at human RXRbeta transfected in human HEK293T cells co-expressing pFR/pRL-Luc incubated for 14 to 16 hrs by hybrid reporter gene assay.

The target of data set [3] is T3, Retinoic acid receptor RXR-gamma (Homo sapiens, UniProt P48443).
T3 sequence (P48443 whole entry): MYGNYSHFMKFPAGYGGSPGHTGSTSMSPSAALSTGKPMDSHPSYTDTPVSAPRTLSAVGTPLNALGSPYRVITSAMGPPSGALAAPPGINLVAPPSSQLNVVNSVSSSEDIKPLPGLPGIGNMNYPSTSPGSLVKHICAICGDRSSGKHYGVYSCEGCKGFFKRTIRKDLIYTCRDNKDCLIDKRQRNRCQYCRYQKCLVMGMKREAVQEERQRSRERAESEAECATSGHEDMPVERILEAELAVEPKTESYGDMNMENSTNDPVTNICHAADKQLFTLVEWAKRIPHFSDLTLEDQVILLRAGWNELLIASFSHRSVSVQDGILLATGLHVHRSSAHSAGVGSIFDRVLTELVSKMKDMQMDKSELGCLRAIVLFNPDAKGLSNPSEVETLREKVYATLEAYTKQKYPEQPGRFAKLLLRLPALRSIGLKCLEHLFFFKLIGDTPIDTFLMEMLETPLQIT
Kind of data set: Agonist activity at human RXRgamma transfected in human HEK293T cells co-expressing pFR/pRL-Luc incubated for 14 to 16 hrs by hybrid reporter gene assay.

The target of data set [4] is T4, Oxysterols receptor LXR-beta (Homo sapiens) (UniProt P55055).
T4 sequence (whole entry): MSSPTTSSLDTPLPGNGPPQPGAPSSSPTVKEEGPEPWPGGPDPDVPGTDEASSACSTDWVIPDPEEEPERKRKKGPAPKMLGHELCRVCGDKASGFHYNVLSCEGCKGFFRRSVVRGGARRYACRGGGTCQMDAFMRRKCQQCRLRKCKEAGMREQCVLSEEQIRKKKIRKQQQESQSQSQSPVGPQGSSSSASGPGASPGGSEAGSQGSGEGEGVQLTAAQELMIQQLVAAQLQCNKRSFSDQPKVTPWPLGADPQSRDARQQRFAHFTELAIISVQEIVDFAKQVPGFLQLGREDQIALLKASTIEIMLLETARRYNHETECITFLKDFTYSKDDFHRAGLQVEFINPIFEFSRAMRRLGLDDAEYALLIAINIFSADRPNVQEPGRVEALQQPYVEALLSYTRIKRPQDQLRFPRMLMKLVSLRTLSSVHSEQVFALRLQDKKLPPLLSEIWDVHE
Kind of data set: Agonist activity against human LXRbeta in human HEK293T cells co-expressing pFR/pRL-Luc assessed as receptor activation at 10 uM incubated for 14 to 16 hrs by hybrid reporter gene assay relative to bexarotene. As to conditions: filed as agonist, time 14-16 hrs. Put shortly: as §1

The structures appear in SMILES notation.

Take `O=C(O)CCCc1cc(-c2cc(Cl)cc(Cl)c2)n(-c2ccccc2)n1`: the figures for the Activity entry (in the data set on HepG2; in data set [1]; in data set [4]) were “Non-Toxic”, 2% and 2%, respectively. The EC50 (commonly the concentration that produces a half-maximal response) in data set [2] is 350 nM; in data set [3], 1600 nM.

Source of the values: ChEMBL document CHEMBL4834419 (J Med Chem, 2021).
